Experiments:
Type in all cases: functional, organism-based
Staphylococcus aureus [1] = experiment: Antibacterial activity against Staphylococcus aureus ATCC 29213 by CLSI method
Cryptococcus neoformans = experiment: Antifungal activity against Cryptococcus neoformans ATCC 90113 by M27A2 method
Leishmania donovani = experiment: Antileishmanial activity against Leishmania donovani promastigotes after 72 hrs by alamar blue assay
Summary of the method: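 L. donovani promastigote culture at 2 × 10^6 cells/mL was exposed to diluted compound in microplate wells and incubated at 26 °C for 72 h. Promastigote growth was read by Alamar blue. Pentamidine and amphotericin B were the reference drugs.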

Staphylococcus aureus [2] = experiment: Antibacterial activity against methicillin-resistant Staphylococcus aureus ATCC 33591 by CLSI method
Summary of the method: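 Methicillin-resistant S. aureus ATCC 33591 tested by a modified CLSI (formerly NCCLS) susceptibility method. Ciprofloxacin was included as the control drug in each assay.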

| Compound | IC50 (Staphylococcus aureus [1]) [µg/mL] | MIC (Staphylococcus aureus [1]) [µg/mL] | IC50 (Cryptococcus neoformans) [µg/mL] | MIC (Cryptococcus neoformans) [µg/mL] | IC50 (Leishmania donovani) [µg/mL] | IC90 (Leishmania donovani) [µg/mL] | IC50 (Staphylococcus aureus [2]) [µg/mL] | MIC (Staphylococcus aureus [2]) [µg/mL] |
| --- | --- | --- | --- | --- | --- | --- | --- | --- |
| CC1=CCC[C@@H]2[C@@](C)(CC/C(C)=C/C[n+]3cn(C)c4nc[nH]/c(=N/O)c43)[C@H](C)CC[C@@]12C [AGELOXIME B] | 7.21 | 10 | 4.96 | 10 | 28.5 | 33.2 | 9.2 | 20 |
| C=C1CC[C@@H]2C(C)(C)CCC[C@@]2(C)[C@@H]1CC/C(C)=C/C[n+]1cn(C)c2nc[nH]/c(=N\O)c21 | – | – | 5.94 | 10 | 29.3 | 34 | – | – |
